Screening data (PubChem)
In the library only some 0.83% were active in any assay of this set; here they are far more common.
RGS4-Gao reg: modulates binding of RGS4 to human Galphao | AID 1415 | binding response (% of control), % at 10 µM | Multiplexed bead flow cytometry; actives lie on both sides | 0.33% of 220,000 active | P09471; in the data active = binding response below about 49% or above about 150%; inactive = in between;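 note: fluorescent Galphao activated with aluminum fluoride binding bead-coupled RGS4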
RGS7-Gao: human RGS7-Galphao interaction regulation | P09471 | Multiplexed bead flow cytometry, RGS7-Galphao binding; actives lie on both sides | binding response (% of control), % at 10 µM | 0.35% of 220,000 active | AID 1439; in the data active = binding response below about 49% or above about 150%; inconclusive = no clear call, values can overlap the other calls; inactive = in between;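 note: fluorescent Galphao held in activated GDP-AlF4 state binding bead-coupled RGS7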
RGS16-Gao HTS: RGS16-Galphao interaction regulator (human). O15492+P09471. bead-based flow cytometry RGS16-Galphao binding, fluorescence; actives lie on both sides. binding response (% of control), % at 10 µM. 0.38% of 220,000 active. AID 1441; call rule not given here;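 note: Galphao activated by GDP with aluminum fluoride before binding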
ABCB1 inh: blocks JC-1 efflux by human ABCB1 transporter | P08183 | CCRF-Adr cells, flow cytometry | inhibition, % at 6.6 µM | 0.067% of 190,000 active | AID 1326; in the data active = inhibition above about 40%;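 note: 0% = vehicle and 100% = reference inhibitor; higher value means more JC-1 retained so stronger ABCB1 efflux block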
ABCG2 inh: human ABCG2 inhibition, ABCB1 as counter-screen; Q9UNQ0; IgMXP3 cells, JC-1 efflux, flow cytometry; inhibition, % at 6.6 µM; 0.1% of 190,000 active; AID 1325;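 active = inhibition above 80%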;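 note: 0% = DMSO and 100% = nicardipine control wells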
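material = IgMXP3 (ABCG2) plus far-red-tagged CCRF-Adr (ABCB1) cells | amount = 3 million cells/mL, equal mix of both lines | also added = JC-1 transporter substrate | dosing = one concentration, 6.6 µM final | schedule = 10 min at 25 °C | measured by = flow cytometric JC-1 green MFI at 530 nm | read-out basis = percent efflux inhibition, scaled nicardipine 100% to DMSO 0%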
RGS8-Gao reg: human RGS8-Galphao interaction regulation; 0.34% of 220,000 active; multiplexed bead flow cytometry, RGS8-Galphao binding; actives lie on both sides; AID 1423; response (percent of control binding), % at 10 µM; in the data active = response below about 60% or above about 140%; inactive = in between;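 note: Galphao activated as the GDP aluminium fluoride complex binding bead-coupled RGS8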
ABCB1 confirm: confirmation of human ABCB1 transporter inhibitors, ABCG2 counter-screen. inhibition, % at 6.6 µM. CCRF-Adr cells, JC-1 efflux, flow cytometry. 7% of 270 active. AID 1451. shares compounds with ABCG2 inh;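 active = inhibition of pump activity above 50%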;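 note: 0% = DMSO and 100% = nicardipine full pump inhibition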
ABCG2 single pt: confirmation of human ABCG2 transporter inhibitors, ABCB1 counter-screen; 6% of 270 active; shares compounds with ABCG2 inh; IgMXP3 cells, JC-1 efflux, flow cytometry; inhibition, % at 6.6 µM;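 active = inhibition above 50%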;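 note: 0% = DMSO wells and 100% = nicardipine pump inhibitor wells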
IgMXP3 fluor: counter-screen for ABCG2 inhibitors: compound fluorescence in IgMXP3 cells | compound autofluorescence 488/530 nm, flow; stronger effect = higher value | 30% of 270 active | shares compounds with ABCG2 inh | fluorescence at 6.6 µM;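 active = fluorescence in ABCG2-expressing cells above the plate's control-well mean plus 3 SD, cut at about 15 in these data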;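 note: median cell fluorescence with compound minus that of DMSO-treated control cells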
CCRF autofluor: CCRF-Adr autofluorescence flag for ABCB1 confirmation; shares compounds with ABCG2 inh; CCRF-Adr cells, compound autofluorescence 488/530 nm, flow cytometry; stronger effect = higher value; fluorescence at 6.6 µM; 30% of 270 active; AID 1483;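 active = fluorescence beyond the plate control mean plus 3 SD, with a fluorescence-to-maximum score over 2, cut at about 25 in these data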
An asterisk follows results filed as active; u = inconclusive; x = no result given.

SMILES | RGS4-Gao reg | RGS7-Gao | RGS16-Gao HTS | ABCB1 inh | ABCG2 inh | RGS8-Gao reg | ABCB1 confirm | ABCG2 single pt | IgMXP3 fluor | CCRF autofluor
COn1c(-c2ccccc2)nc2c1CCc1c-2no[n+]1[O-] | 92 | 99 | 93 | -1 | 74 | 94 | -1 | 28 | 0.61 | -3
O=C1c2ccccc2C(=O)N1CCCCN(C(=O)c1ccc([N+](=O)[O-])cc1)c1ccc(Cl)cc1 | 93 | 94 | 92 | 5 | 6 | 98 | x | x | x | x
Cc1ccc(NC(=O)Nc2ccccc2)cc1[N+](=O)[O-] | 93 | 91 | 99 | 17 | 95* | 101 | 2 | 26 | -0.99 | -2.1
CCC(Cc1ccccc1)n1c(=S)[nH]c2ccccc2c1=O (stereo not given) | 101 | 97 | 100 | 31 | 100* | 100 | -10 | 3 | 23* | 57*
O=[N+]([O-])c1ccc(N2CCN(c3ccccc3F)CC2)c(S(=O)(=O)N2CCOCC2)c1 | 101 | 99 | 100 | x | x | 101 | 1 | 5 | -1.3 | 0.76
CCOC(=O)C1=C(Cn2cnc3ccccc32)NC(=O)NC1c1cc(C)ccc1C (stereo not given) | 95 | 96 | 98 | 1 | 10 | 98 | x | x | x | x
CC(C(=O)NC1CC1)c1ncc(C(F)(F)F)cc1Cl (stereo not given) | 102 | 102 | 101 | -1 | -1 | 107 | x | x | x | x
Cc1cccc(N2C(=O)c3ccc(C(=O)Nc4c[nH]c(=O)[nH]c4=O)cc3C2=O)c1 | 97 | u | 98 | x | x | 101 | x | x | x | x
COc1ccc2cc3cc(C(=O)Nc4ccccc4N4CCN(C)CC4)oc3nc2c1 | 98 | 98 | 99 | 47* | 53 | 101 | 25 | 18 | 11 | -1.4
CCc1ccc(OCC(=O)N/N=C(\C)c2ccc(OC(F)F)cc2)cc1 | 99 | 109 | 67 | 4 | 104* | 90 | -9 | 17 | 15* | 12
CC(=O)c1cnc(N(C)C)s1 | 97 | 100 | 89 | 1 | 0 | 98 | x | x | x | x
CC(CCc1ccccc1)NC(=O)CSc1ccccc1 (stereo not given) | 102 | 102 | 95 | 0 | 2 | 96 | x | x | x | x
CCOC(=O)C1(CC2CC2)CCN(Cc2cnc(-c3ccc(OC)cc3)nc2)CC1 | 99 | 98 | 98 | 2 | 3 | 98 | x | x | x | x
Cc1ccccc1-n1c(SCC(=O)Nc2ccccc2)nc2nc3c(cc2c1=O)CCCC3 | 100 | 101 | 98 | 46* | 36 | 101 | 48 | 23 | 0.71 | 91*
Cc1ccccc1-n1c(SCC(=O)c2c(N)n(C)c(=O)n(C)c2=O)nnc1-c1cccnc1 | 103 | 103 | 96 | 0 | -3 | 101 | x | x | x | x
CCN1CCCC(OC(=O)c2cc(-c3ccccc3Cl)nc3ccccc23)C1 (stereo not given) | 98 | 97 | 104 | 9 | 11 | 101 | x | x | x | x
CCOc1ccc(NCc2nnc(SCc3ccc(Cl)cc3)n2-c2ccccc2)cc1 | 98 | 100 | 95 | 1 | 7 | 101 | x | x | x | x
CC1=CC2=NC(=O)/C(=C\c3cccn3CCOc3cc(C)cc(C)c3)C(=N)N2O1 | 99 | 101 | 73 | 26 | 74 | 94 | x | x | x | x
COC(=O)c1cc(NC(=O)c2cccc(Cl)c2)c(=O)oc1/C=C/Nc1cc(C)cc(C)c1 | 106 | 104 | 108 | 138* | 135* | 99 | 0 | -183 | 503* | 612*
CCN(CCCNC(=O)CCc1nc(-c2ccc(C)cc2)no1)c1cccc(C)c1 | 97 | 96 | 98 | 3 | 83* | 99 | 2 | 32 | -1.6 | -4.2
CCOC(=O)C1=C(CNCc2ccc(C)cc2)NC(=O)NC1c1cc(C)ccc1C (stereo not given) | 96 | 95 | 64 | 40 | 25 | 93 | 15 | 13 | -1.8 | -4.6
CCOC(=O)c1cc(-c2ccc(Cl)cc2)nc2onc(C)c12 | 99 | 96 | 100 | 1 | 83* | 99 | 2 | 37 | 2.5 | 9.5
Cc1cccc(N2CCN(C(=O)c3cc4n(n3)C(C(F)(F)F)CC(c3ccco3)N4)CC2)c1C (stereo not given) | 94 | 92 | 94 | 0 | 0 | 95 | x | x | x | x
COCCNC(=S)N(C)C1(c2ccccc2Cl)CCCCC1=O (stereo not given) | 99 | 100 | 94 | 1 | 1 | 98 | x | x | x | x
CC(=O)NNS(=O)(=O)c1ccccc1[N+](=O)[O-] | 103 | 101 | 104 | 1 | 7 | 100 | x | x | x | x
SMILES | RGS4-Gao reg | RGS7-Gao | RGS16-Gao HTS | ABCB1 inh | ABCG2 inh | RGS8-Gao reg | ABCB1 confirm | ABCG2 single pt | IgMXP3 fluor | CCRF autofluor
COCCn1c(SCc2csc(-c3ccccc3)n2)nc2ccccc21 | 99 | 103 | 104 | 3 | 80 | 99 | -13 | 5 | 15* | 72*
COc1ccc2cc(C(=O)OC(C)C)sc(=O)c2c1OC | 102 | 98 | 107 | 2 | 87* | 102 | 1 | 60* | -1.9 | -3.8
CCOc1ccc(N2C(=O)C3ON(c4ccccc4)C(c4cccs4)C3C2=O)cc1 (stereo not given) | 100 | 97 | 100 | 95* | 29 | 100 | 1 | 23 | -1.2 | -0.79
COCCn1c(C)cc(C(=O)CSc2cc(C)c3ccccc3n2)c1C | 92 | 94 | 109 | 3 | 92* | 97 | 1 | 19 | 0.71 | 2.6
Cc1nnc(NC(=O)CSc2nnc(C)n2Cc2ccccc2)s1 | 105 | 102 | 84 | -1 | 0 | 96 | x | x | x | x
C/C(=N\N=C(N)N)c1ccc(Cl)c(Cl)c1 | 97 | 95 | 94 | 0 | 2 | 95 | x | x | x | x
CCOc1ccc(N(Cc2cc3ccc(C)cc3[nH]c2=O)C(=O)COC)cc1 | 103 | 103 | 103 | 1 | 3 | 102 | x | x | x | x
CCOc1ccc(NS(=O)(=O)c2ccc(N)cc2)cc1 | 91 | 95 | 94 | 0 | -1 | 96 | x | x | x | x
CN(C)c1ccc(/C=C/C(=O)c2cccc(Br)c2)cc1 | 109 | 108 | 98 | 26 | 42 | 97 | 6 | 17 | 19* | 103*
CCOC(=O)C1=C2NC(=O)c3ccccc3N2C(=O)C1 | 102 | 102 | 108 | 0 | -1 | 102 | x | x | x | x
CCn1c(SCc2ccccc2Cl)nc2nc3c(cc2c1=O)CCCC3 | 100 | 101 | 114 | 21 | 92* | 104 | 18 | 16 | 15* | 6.2
